# From ChEMBL document CHEMBL1125520, “Improved brain delivery of AZT using a glycosyl phosphotriester prodrug” (1992)
# Columns and labels:
# Mus musculus [1] = species: Mus musculus; assay: Concentration of external nucleoside in mouse brain; assay type: functional
# Summary of the method: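 Male Swiss mice (6 weeks, 18–20 g) dosed by oral gavage in saline vehicle at 20 mg/kg AZT or molar equivalent (3 mM, 1.5 µmol/mouse). Brains taken 0.5–48 h post-dose, homogenized in acetonitrile–water 3:1, centrifuged, lyophilized and filtered. Analysed by column-switching C18 HPLC with diode-array detection against spiked standards and vehicle controls. Three mice per time point, triplicates; not recovery-corrected.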
# Mus musculus [2] = assay: In Vivo detection in Mice brains after oral administration of 41.63 mg/kg detected in the form of AZT after 1 hr; assay type: functional
# Mus musculus [3] = assay: In Vivo detection in Mice plasma after oral administration of 41.63 mg/kg detected in the form of AZT 5`-P after 48 hr; assay type: functional, organism-based; set-up: dose 41.63 mg/kg
# Mus musculus [4] = assay: In Vivo detection in Mice brains after oral administration of 41.63 mg/kg detected in the form of AZT after 8 hr; assay type: functional
# Mus musculus [5] = assay: In Vivo detection in Mice plasma after oral administration of 41.63 mg/kg detected in the form of AZT after 24 hr; assay type: functional, organism-based; set-up: dose 41.63 mg/kg
# Mus musculus [6] = assay: In Vivo detection of total AZT in Mice brains after oral administration of 41.63 mg/kg after 1 hr; assay type: functional
# Summary of the method: (§1)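 Male Swiss mice (18–20 g) dosed orally with a 3 mM solution in […] vehicle; decapitated at 0.5–48 h. Brains were homogenized in acetonitrile-water (3:1), centrifuged at 6000g for 40 min at 4 °C, lyophilized, redissolved in water and filtered (0.45 µm). Reversed-phase C18 column-switching HPLC with diode-array detection; standard spiking; vehicle-fed controls. Three mice per point, triplicates.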
# Mus musculus [7] = assay: In Vivo detection in Mice brains after oral administration of 41.63 mg/kg detected in the form of AZT after 0.5 hr; assay type: functional
# Mus musculus [8] = assay: In Vivo detection in Mice plasma after oral administration of 41.63 mg/kg detected in the form of AZT after 0.5 hr; assay type: functional, organism-based; set-up: dose 41.63 mg/kg
# Mus musculus [9] = assay: In Vivo detection of total AZT in Mice brains after oral administration of 41.63 mg/kg after 8 hr; assay type: functional; summary of the method: as §1
# Mus musculus [10] = assay: In Vivo detection in Mice brains after oral administration of 41.63 mg/kg detected in the form of AZT after 2 hr; assay type: functional
# Mus musculus [11] = assay: In Vivo detection of total AZT in Mice brains after oral administration of 41.63 mg/kg after 4 hr; assay type: functional; summary of the method: as §1
# Mus musculus [12] = species: Mus musculus; assay: In Vitro detection by Gray and Whittaker method for the total internal nucleoside; assay type: functional
# Summary of the method: (§2)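 Crude synaptosomes from three mouse brains were prepared by Gray–Whittaker homogenization in 10% sucrose buffered with 5 mM Tris-HCl, pH 7.4. The 7000g pellet was resuspended and incubated with each nucleoside at 3 mM for 15 min at 37 °C, stopped by cold 10-fold dilution and washed twice. Internal nucleoside was extracted in acetonitrile–water (3:1) and measured by HPLC.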
# Mus musculus [13] = assay: In Vivo detection in Mice brains after oral administration of 41.63 mg/kg detected in the form of AZT phosphodiester 2 after 24 hr; assay type: functional
# Mus musculus [14] = assay: In Vivo detection in Mice plasma after oral administration of 41.63 mg/kg detected in the form of AZT 5`-P after 1 hr; assay type: functional, organism-based; set-up: dose 41.63 mg/kg
# Mus musculus [15] = species: Mus musculus; assay: In Vitro detection by Gray and Whittaker method for % of internalization by comparing with external nucleoside of 2000 nM/g; assay type: functional; summary of the method: as §2
# Mus musculus [16] = assay: In Vivo detection in Mice plasma after oral administration of 41.63 mg/kg detected in the form of AZT 5`-P after 4 hr; assay type: functional, organism-based; set-up: dose 41.63 mg/kg
# Mus musculus [17] = assay: In Vivo detection in Mice plasma after oral administration of 41.63 mg/kg detected in the form of AZT 5`-P after 2 hr; assay type: functional, organism-based; set-up: dose 41.63 mg/kg
# Mus musculus [18] = assay: In Vivo detection of total AZT in Mice plasma after oral administration of 41.63 mg/kg after 4 hr; assay type: functional, organism-based; set-up: dose 41.63 mg/kg
# Summary of the method: (§3)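 Male Swiss mice (18–20 g, six weeks old) given the test substance or vehicle ([…]) by gavage as a 3 mM solution (1.5 µmol/mouse). Aortic blood was collected into heparinized tubes at 0.5–48 h and centrifuged at 13000g for 10 min. Plasma was stored at -22 °C and analysed by HPLC. Three mice were used per time point, in triplicate. Values were not corrected for recovery.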
# Mus musculus [19] = assay: In Vivo detection of total AZT in Mice plasma after oral administration of 41.63 mg/kg after 8 hr; assay type: functional, organism-based; set-up: dose 41.63 mg/kg; summary of the method: as §3
# Mus musculus [20] = assay: In Vivo detection in Mice plasma after oral administration of 41.63 mg/kg detected in the form of AZT phosphodiester 2 after 48 hr; assay type: functional, organism-based; set-up: dose 41.63 mg/kg
# Mus musculus [21] = assay: In Vivo detection in Mice plasma after oral administration of 58.33 mg/kg detected in the form of AZT phosphodiester 2 after 24 hr; assay type: functional, organism-based; set-up: dose 58.33 mg/kg; summary of the method: as §3
# Mus musculus [22] = assay: In Vivo detection in Mice brains after oral administration of 58.33 mg/kg detected in the form of AZT 5`-P after 24 hr; assay type: functional
# Mus musculus [23] = assay: In Vivo detection in Mice plasma after oral administration of 58.33 mg/kg detected in the form of AZT after 24 hr; assay type: functional, organism-based; set-up: dose 58.33 mg/kg
# Mus musculus [24] = assay: In Vivo detection in Mice brains after oral administration of 58.33 mg/kg detected in the form of AZT phosphodiester 2 after 4 hr; assay type: functional
# Mus musculus [25] = assay: In Vivo detection in Mice brains after oral administration of 58.33 mg/kg detected in the form of AZT phosphodiester 2 after 2 hr; assay type: functional
# Mus musculus [26] = assay: In Vivo detection in Mice brains after oral administration of 58.33 mg/kg detected in the form of AZT phosphodiester 3 after 2 hr; assay type: functional
# Mus musculus [27] = assay: In Vivo detection in Mice brains after oral administration of 58.33 mg/kg detected in the form of AZT after 8 hr; assay type: functional
# Mus musculus [28] = assay: In Vivo detection in Mice plasma after oral administration of 58.33 mg/kg detected in the form of AZT phosphodiester 2 after 8 hr; assay type: functional, organism-based; set-up: dose 58.33 mg/kg; summary of the method: as §3
# Mus musculus [29] = assay: In Vivo detection in Mice brains after oral administration of 58.33 mg/kg detected in the form of AZT 5`-P after 0.5 hr; assay type: functional
# Mus musculus [30] = assay: In Vivo detection of total AZT in Mice plasma after oral administration of 58.33 mg/kg after 1 hr; assay type: functional, organism-based; set-up: dose 58.33 mg/kg; summary of the method: as §3
# Mus musculus [31] = assay: In Vivo detection in Mice plasma after oral administration of 58.33 mg/kg detected in the form of AZT phosphodiester 3 after 0.5 hr; assay type: functional, organism-based; set-up: dose 58.33 mg/kg; summary of the method: as §3
# Mus musculus [32] = assay: In Vivo detection in Mice plasma after oral administration of 58.33 mg/kg detected in the form of AZT phosphodiester 3 after 24 hr; assay type: functional, organism-based; set-up: dose 58.33 mg/kg; summary of the method: as §3
# Mus musculus [33] = assay: In Vivo detection of total AZT in Mice brains after oral administration of 58.33 mg/kg after 48 hr; assay type: functional; summary of the method: as §1
# Mus musculus [34] = assay: In Vivo detection in Mice brains after oral administration of 58.33 mg/kg detected in the form of AZT phosphodiester 3 after 1 hr; assay type: functional
# Mus musculus [35] = assay: In Vivo detection in Mice plasma after oral administration of 58.33 mg/kg detected in the form of AZT 5`-P after 8 hr; assay type: functional, organism-based; set-up: dose 58.33 mg/kg
# Mus musculus [36] = assay: In Vivo detection of total AZT in Mice brains after oral administration of 58.33 mg/kg after 1 hr; assay type: functional; summary of the method: as §1
# Mus musculus [37] = assay: In Vivo detection in Mice brains after oral administration of 58.33 mg/kg detected in the form of AZT phosphodiester 2 after 1 hr; assay type: functional
structure (smiles),measurement,setting,value
Cc1cn([C@H]2C[C@H](N=[N+]=[N-])[C@@H](COP(=O)(O)OCCO[C@H]3O[C@H](CO)[C@@H](O)[C@H](O)[C@@H]3O)O2)c(=O)[nH]c1=O,External nucleoside,Mus musculus [1],8000 nM/g
same,Brain content,Mus musculus [2],1.9 nmol/g
same,Plasma content,Mus musculus [3],17.9 nM ml-1
same,Brain content,Mus musculus [4],0.9 nmol/g
same,Plasma content,Mus musculus [5],0 nM ml-1
same,Brain content,Mus musculus [6],97.7 nmol/g
same,Brain content,Mus musculus [7],1.8 nmol/g
same,Plasma content,Mus musculus [8],31.6 nM ml-1
same,Brain content,Mus musculus [9],43.1 nM ml-1
same,Brain content,Mus musculus [10],1.2 nmol/g
same,Brain content,Mus musculus [11],68.1 nM ml-1
same,Brain content,Mus musculus [12],8.3 nM/g
same,Brain content,Mus musculus [13],4.5 nM ml-1
same,Plasma content,Mus musculus [14],20 nM ml-1
same,Internalisation,Mus musculus [15],0.1%
same,Plasma content,Mus musculus [16],6.7 nM ml-1
same,Plasma content,Mus musculus [17],15 nM ml-1
same,Plasma content,Mus musculus [18],6.7 nM ml-1
same,Plasma content,Mus musculus [19],5.7 nM ml-1
same,Plasma content,Mus musculus [20],0 nM ml-1
CCCCCCCCCCCCCCCCOP(=O)(OCCO[C@H]1O[C@H](CO)[C@@H](O)[C@H](O)[C@@H]1O)OCC1OC(n2cc(C)c(=O)[nH]c2=O)CC1N=[N+]=[N-] (some centres undefined),Plasma content,Mus musculus [21],0 nM ml-1
same,Brain content,Mus musculus [22],81.3 nmol/g
same,Plasma content,Mus musculus [23],0 nM ml-1
same,Brain content,Mus musculus [24],7.1 nmol/g
same,Brain content,Mus musculus [25],5.2 nmol/g
same,Brain content,Mus musculus [26],0 nmol/g
same,Brain content,Mus musculus [12],567.8 nM/g
same,Brain content,Mus musculus [27],2 nmol/g
same,Plasma content,Mus musculus [28],0 nM ml-1
same,Brain content,Mus musculus [29],36.7 nmol/g
same,Plasma content,Mus musculus [30],14 nM ml-1
same,Internalisation,Mus musculus [15],6.24%
same,Plasma content,Mus musculus [31],0 nM ml-1
same,Plasma content,Mus musculus [32],0 nM ml-1
same,Brain content,Mus musculus [33],63.5 nM ml-1
same,Brain content,Mus musculus [34],0 nmol/g
same,Plasma content,Mus musculus [35],17.7 nM ml-1
same,Brain content,Mus musculus [36],156.7 nM ml-1
same,Brain content,Mus musculus [37],8.5 nmol/g
